Results taken from ChEMBL document CHEMBL4219195, “Discovery of a quinoline-based phenyl sulfone derivative as an antitrypanosomal agent” (Bioorg Med Chem Lett, 2018).
Activity calls are given as the source filed them. No cut-off for these calls is given here.

What was measured:
HepG2 = experiment: Cytotoxicity against human HepG2 cells assessed as decrease in cell viability after 72 hrs by MTT assay; type: cell-based; conditions: HepG2, 72 h
Procedure, shortened: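 HepG2 cells kept in DMEM:F12 with 10% FBS, pen/strep and 0.0125% Tween 80 at 37°C, 5% CO2. Cells trypsinized, seeded at 5 × 10⁵ cells/mL and left ~24 h, then given compounds in DMSO for 72 h. Medium replaced with MTT-containing medium for 1.5 h; formazan dissolved in DMSO; A550. Triplicates. Controls: 10% SDS, podophyllotoxin.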

[1] = molecular target: Rhodesain (Trypanosoma brucei rhodesiense) (UniProt Q95PM0); experiment: Inhibition of Trypanosoma brucei rhodesain expressed in Pichia pastoris at 20 uM using Z-phe-Arg-AMC as substrate preincubated for 1 hr followed by substrate addition by fluorescence assay
Procedure, shortened: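 Enzyme at 0.8 nM final with compound at 20 μM final, 1 h preincubation in 50 mM sodium acetate pH 5.5 with 2 mM DTT and 0.01% Triton X-100. Z-Phe-Arg-AMC (10 μM) then added. Cleavage rate (RFU/sec) read at 25 °C, ex 355/em 460 nm. E-64 (10 μM) served as 100% inhibition control.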

Trypanosoma brucei [2] = experiment: Antitrypanosomal activity against Trypanosoma brucei 427 bloodstream forms assessed as parasitic growth inhibition after 48 hrs by alamar blue assay; type: functional, organism-based; conditions: Trypanosoma brucei, 427, 48 h
Procedure, shortened: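 Bloodstream forms in supplemented HMI-9 medium (10% FBS, 10% Serum Plus, cysteine, hypoxanthine, β-mercaptoethanol, thymidine, pyruvate, bathocuproinesulfonate, Tween 80), 5 × 10³ cells/well, compound exposure 48 h in DMSO. Alamar blue then added, 4 h at 37°C; fluorescence ex 530/em 590 nm. Triplicates; IC50 from 0.3–50 μM range; suramin positive control.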

Trypanosoma brucei [3] = experiment: Antitrypanosomal activity against luciferase expressing Trypanosoma brucei STIB795 bloodstream forms infected in NMRI mouse assessed as parasitic growth inhibition at 50 to 100 mg/kg, ip administered for 4 consecutive days starting at 3 days post infection measured at 24 hrs post dose by live imaging analysis; type: functional, organism-based
Procedure, shortened: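 Groups of four female mice, each inoculated ip with 1 × 10⁴ bloodstream forms. Groups: control, 50 mg/kg/day and 100 mg/kg/day. Dosing ip in water plus 10% DMSO began 3 days post-infection. Parasitemia followed by live imaging. Moribund mice euthanized once parasitemia was detected.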

[4] = molecular target: Rhodesain (Trypanosoma brucei rhodesiense) (UniProt Q95PM0); experiment: Inhibition of Trypanosoma brucei rhodesain expressed in Pichia pastoris assessed as rato of Kinact to Ki using Z-phe-Arg-AMC as substrate preincubated for 1 hr followed by substrate additon by fluorescence assay
Procedure, shortened: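 Time-dependent inactivation study: rhodesain mixed with inhibitor (0, 0.06, 0.12, 0.24, 0.97, 3.9 μM) in assay buffer (50 mM sodium acetate pH 5.5, 2 mM DTT, 0.01% Triton X-100). Aliquots drawn every 10 min, assayed with 10 μM Z-Phe-Arg-AMC, RFU/sec followed 7 min at 25 °C (ex 355/em 460 nm). Analysed by pseudo-first-order inhibition plots.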

Rhodesain = Rhodesain (Trypanosoma brucei rhodesiense, UniProt Q95PM0); experiment: Inhibition of Trypanosoma brucei rhodesain expressed in Pichia pastoris using Z-phe-Arg-AMC as substrate preincubated for 1 hr followed by substrate addition by fluorescence assay
Procedure, shortened: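 Rhodesain at 0.8 nM final was pre-incubated 1 h with compound at 20 μM final in 50 mM sodium acetate pH 5.5, 2 mM DTT, 0.01% Triton X-100. Then 10 μM Z-Phe-Arg-AMC was added, and cleavage was read as RFU/sec at 25 °C (ex 355/em 460 nm). E-64 (10 μM) defined 100% inhibition.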

[5] = molecular target: Procathepsin L (Homo sapiens) (UniProt P07711); experiment: Inhibition of human liver cathepsin L using Z-phe-Arg-AMC as substrate at 0.1 to 125 uM preincubated for 1 hr followed by substrate addition by fluorescence assay
Procedure, shortened: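 Human liver CatL at 0.58 nM in 400 mM sodium acetate pH 5.5 with 8 mM DTT, 4 mM EDTA and 0.01% Triton X-100. Enzyme and compound preincubated 1 h, then Z-Phe-Arg-AMC (20 μM) added. AMC fluorescence rate read at ex 355/em 460 nm, 25 °C.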

Rhodesain (Trypanosoma brucei rhodesiense), sequence (Q95PM0 1-450): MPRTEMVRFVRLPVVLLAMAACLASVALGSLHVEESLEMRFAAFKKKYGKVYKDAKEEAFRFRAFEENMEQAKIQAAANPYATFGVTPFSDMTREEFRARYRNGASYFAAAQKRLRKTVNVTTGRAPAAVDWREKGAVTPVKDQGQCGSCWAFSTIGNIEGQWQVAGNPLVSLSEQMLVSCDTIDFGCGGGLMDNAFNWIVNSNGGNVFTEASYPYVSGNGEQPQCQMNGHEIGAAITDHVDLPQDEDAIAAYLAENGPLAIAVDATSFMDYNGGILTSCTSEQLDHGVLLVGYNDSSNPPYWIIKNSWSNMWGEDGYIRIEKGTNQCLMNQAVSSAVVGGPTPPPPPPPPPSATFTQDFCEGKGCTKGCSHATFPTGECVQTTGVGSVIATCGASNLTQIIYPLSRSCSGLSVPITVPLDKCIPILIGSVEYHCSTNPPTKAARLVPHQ
Rhodesain, sequence (Q95PM0 whole entry): as the sequence (Q95PM0 1-450) above
Procathepsin L (Homo sapiens), sequence (P07711 114-333 limits assumed): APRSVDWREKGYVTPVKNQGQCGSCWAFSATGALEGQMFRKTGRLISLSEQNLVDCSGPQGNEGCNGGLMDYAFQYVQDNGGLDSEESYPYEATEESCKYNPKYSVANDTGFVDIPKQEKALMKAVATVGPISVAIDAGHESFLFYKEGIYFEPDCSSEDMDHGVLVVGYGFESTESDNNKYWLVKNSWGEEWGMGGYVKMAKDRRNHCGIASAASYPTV

Compound	IC50 (HepG2)	inhibition [1]	IC50 (Trypanosoma brucei [2])	Activity (Trypanosoma brucei [3])	Ratio [4]	IC50 (Rhodesain)	inhibition [5]
O=C(Cc1ccc(OC/C=C/S(=O)(=O)c2ccccc2)cc1)Oc1ccc(C2CCCC2)cc1	> 20 µM	inactive	6.04 µM				
COc1cc([C@@H]2c3cc4c(cc3[C@H](O)[C@H]3COC(=O)[C@H]23)OCO4)cc(OC)c1OC [PODOFILOX]	0.008 µM						
CCCN1CCC(NC(=O)Cc2ccc(OC/C=C/S(=O)(=O)c3ccccc3)cc2)CC1	> 20 µM	inactive	> 20 µM				
O=C(Cc1ccc(OC/C=C/S(=O)(=O)c2ccccc2)cc1)Nc1cccc2cccnc12	> 80 µM	inactive	0.76 µM	inactive			
CC1(C)C2CC=C(CCOC(=O)Cc3ccc(OC/C=C/S(=O)(=O)c4ccccc4)cc3F)C1C2 (configuration not stated)	> 20 µM	inactive	7.03 µM				
CC1(C)[C@H]2CC=C(CCOC(=O)Cc3ccc(OC/C=C/S(=O)(=O)c4ccccc4)c(Cl)c3)[C@@H]1C2	> 80 µM	inactive	3.04 µM				
CC1=C[C@@H](OC(=O)Cc2ccc(OC/C=C/S(=O)(=O)c3ccccc3)cc2)C2C[C@H]1C2(C)C	> 20 µM	inactive	> 20 µM				
CC1(C)[C@@H]2CC[C@@](C)(C2)[C@@H]1OC(=O)Cc1ccc(OC/C=C/S(=O)(=O)c2ccccc2)cc1	11.9 µM	inactive	4.04 µM				
O=C(Cc1ccc(OC/C=C/S(=O)(=O)c2ccccc2)cc1)NC12CC3CC(CC(C3)C1)C2	> 20 µM	inactive	11.7 µM				
O=C(Cc1ccc(OC/C=C/S(=O)(=O)c2ccccc2)cc1)Oc1ccc(Cc2ccccc2)cc1	> 80 µM	inactive	1.47 µM				
O=C(Cc1ccc(OC/C=C/S(=O)(=O)c2ccccc2)cc1)OC1CCC[C@@H]2CCCC[C@H]12 (some centres not stated)	> 20 µM	inactive	5.63 µM				
CC1(C)C2CC[C@]1(C)C(NC(=O)Cc1ccc(OC/C=C/S(=O)(=O)c3ccccc3)cc1)C2 (some centres not stated)	> 20 µM	inactive	10.8 µM				
CC1(C)C2CC=C(COC(=O)Cc3ccc(OC/C=C/S(=O)(=O)c4ccccc4)cc3)C1C2 (configuration not stated)	> 20 µM	inactive	> 20 µM				
C[C@H](NC(=O)Cc1ccc(OC/C=C/S(=O)(=O)c2ccccc2)cc1)c1ccc2ccccc2c1	> 20 µM	inactive	5.45 µM				
CC(C)c1ccc(OC(=O)Cc2ccc(OC/C=C/S(=O)(=O)c3ccccc3)cc2)cc1	> 20 µM	inactive	> 20 µM				
CN1CCC(NC(=O)Cc2ccc(OC/C=C/S(=O)(=O)c3ccccc3)cc2)CC1	> 20 µM	inactive	> 20 µM				
CC1(C)[C@H]2CC=C(CCOC(=O)Cc3ccc(OC/C=C/S(=O)(=O)c4ccccc4)cc3)[C@@H]1C2	> 80 µM	inactive	2.01 µM				
O=C(N[C@H](/C=C/S(=O)(=O)c1ccccc1)CCc1ccccc1)c1cccc2cccnc12	> 80 µM	Active	5.97 µM		99 M⁻¹ s⁻¹	0.8 µM	inactive
CC1(C)C2CC[C@]1(C)C(OC(=O)Cc1ccc(OC/C=C/S(=O)(=O)c3ccccc3)cc1)C2 (some centres not stated)	> 20 µM	inactive	7.16 µM				
C[C@H](OC(=O)Cc1ccc(OC/C=C/S(=O)(=O)c2ccccc2)cc1)c1ccc2ccccc2c1	> 20 µM	inactive	5.62 µM				
O=C(Cc1ccc(OC/C=C/S(=O)(=O)c2ccccc2)cc1)Oc1ccc2cc(Br)ccc2c1	> 80 µM	inactive	2.18 µM				
Cc1ccc(C(=O)Nc2ccc(S(=O)(=O)O)c3cc(S(=O)(=O)O)cc(S(=O)(=O)O)c23)cc1NC(=O)c1cccc(NC(=O)Nc2cccc(C(=O)Nc3cc(C(=O)Nc4ccc(S(=O)(=O)O)c5cc(S(=O)(=O)O)cc(S(=O)(=O)O)c45)ccc3C)c2)c1 [SURAMIN]			0.004 µM				
O=C(Cc1ccc(OC/C=C/S(=O)(=O)c2ccccc2)cc1)Oc1ccc(C(F)(F)F)cc1	> 20 µM	inactive	> 20 µM				
CC(C)CCC[C@@H](C)[C@H]1CC[C@H]2[C@@H]3CC[C@H]4C[C@@H](OC(=O)Cc5ccc(OC/C=C/S(=O)(=O)c6ccccc6)cc5)CC[C@]4(C)[C@H]3CC[C@]12C	> 20 µM	inactive	> 20 µM				
